# From ChEMBL document CHEMBL5647697, “Akt inhibition synergizes with polycomb repressive complex 2 inhibition in the treatment of multiple myeloma” (2019)
# Calls of active or inactive are those of the source. No cut-off for these calls is given here.
# Columns and labels:
# OPM-2 [1] = assay: Synergistic activity against human OPM-2 cells assessed as combination index preincubated in presence of 2.5 uM UNC1999 for 72 hrs followed by compound addition at 5 uM incubated for 48 hrs by MTT assay; assay type: functional
# MM1.S [2] = assay: Synergistic activity against human MM.1S cells assessed as combination index […] compound addition at 0.25 uM incubated for 48 hrs by MTT assay; assay type: functional
# Procedure, shortened: (§1)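 Cells were exposed to the EZH2/EZH1 inhibitor (UNC1999 or GSK126) for 72 h in total, with the Akt inhibitor added for the last 48 h. Viability was read by MTS assay relative to untreated control cells, in triplicate. The combination index for each dose pair came from isobologram analysis.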
# OPM-2 [3] = assay: Synergistic activity against human OPM-2 cells assessed as combination index preincubated in presence of 1.25 uM UNC1999 for 72 hrs followed by compound addition at 2.5 uM incubated for 48 hrs by MTT assay; assay type: functional
# MM1.S [4] = assay: Upregulation of H3K27me3 protein expression in human MM1.S cells at 0.3 to 5 micromol/L for 6 to 48 hrs by Western blot analysis; assay type: functional, cell-based; conditions: dose 0.3-5 µmol/L, time 6-48 hrs
# Procedure, shortened: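 H3K27me3 was detected by immunoblot in MM.1S and H929 cells. Cells were given graded TAS-117 for 48 h, or 5 μmol/L for the indicated times. Signal is quantified relative to the H3 loading control.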
# MM1.S [5] = assay: Synergistic activity against human MM.1S cells assessed as combination index […] at 0.25 uM incubated for 48 hrs by […]; assay type: functional; procedure, shortened: as §1
# MM1.S [6] = assay: Downregulation of cyclin D1 protein expression in human MM1.S cells incubated at 0.3 to 3 micromol/L for 48 hrs by Western blot analysis; assay type: functional, cell-based; conditions: dose 0.3-3 µmol/L
# Procedure, shortened: (§2)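 MM.1S and H929 cells given TAS-117 at the indicated doses for 48 h. Protein levels assessed by immunoblot.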
# OPM-2 [7] = assay: Synergistic activity against human OPM-2 cells assessed as combination index preincubated in presence of 2.5 uM GSK126 for 72 hrs followed by compound addition at 5 uM incubated for 48 hrs by MTT assay; assay type: functional
# MM1.S [8] = assay: Upregulation of EZH1 mRNA expression in human MM1.S cells transduced with EZH1 at 0.3 micromol/L after 24 hrs by qRT-PCR analysis relative to control; assay type: functional, cell-based; conditions: dose 0.3 µmol/L
# Procedure, shortened: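 MM.1S cells were transduced with lentiviral shRNA against EZH1 or luciferase (shLuc control). Cells were then given graded TAS-117 for 24 h. EZH1 mRNA was measured by qRT-PCR and normalized to GAPDH.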
# MM1.S [9] = assay: Induction of apoptosis in human MM1.S cells assessed as early apoptotic cells at 2 micromol/L incubated for 12 hrs by annexin V/PI staining based flow cytometry (reference value: 8.03%); assay type: functional; conditions: dose 2 µmol/L, at 2 µM
# NCI-H929 [10] = assay: Synergistic activity against human NCI-H929 cells assessed as combination index […] at 0.5 uM incubated for 48 hrs by […]; assay type: functional; procedure, shortened: as §1
# MM1.S [11] = assay: Cytotoxicity against human MM1.S cells transduced with EZH1 assessed as enhanced sensitivity at 0.156 to 2.5 micromol/L 48 hrs by MTS assay; assay type: functional, cell-based; conditions: dose 0.156-2.5 µmol/L
# Procedure, shortened: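 MM.1S or H929 cells transduced with lentiviral shRNA against EZH1 or against luciferase (shLuc control), then given TAS-117 at the indicated doses for 48 h. Viability by MTS relative to untreated control; mean ± SD of triplicates; compared with shLuc.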
# OPM-2/BTZ [12] = assay: Synergistic activity against human OPM-2/BTZ cells assessed as combination index preincubated in presence of 5 uM GSK126 for 72 hrs followed by compound addition at 0.5 uM incubated for 48 hrs by MTT assay; assay type: functional
# NCI-H929 [13] = assay: Induction of apoptosis in human NCI-H929 cells assessed as late apoptotic cells preincubated in presence of 5 micromol/L UNC1999 for 48 hrs followed by compound addition at 2 micromol/L incubated for 12 hrs by annexin V/PI staining based flow cytometry (reference value: […]%); assay type: functional; conditions: dose 2 µmol/L
# OPM-2/BTZ [14] = assay: Downregulation of CDK1 protein expression in human OPM-2/BTZ cells incubated at 0.3 to 3 micromol/L for 48 hrs by Western blot analysis; assay type: functional, cell-based; conditions: dose 0.3-3 µmol/L
# NCI-H929 [15] = assay: Upregulation of BIM mRNA expression in human NCI-H929 cells at 1 micromol/L after 24 hrs by qRT-PCR analysis; assay type: functional, cell-based; conditions: dose 1.0 µmol/L
# Procedure, shortened: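 Cells were exposed to 1 μmol/L TAS-117 for 24 h. mRNA of FOXO3, FOXO4, BIM and CDKN1B was measured by qRT-PCR in H929 cells. Fold change is relative to the untreated control after normalization to GAPDH. Data are SD of triplicates.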
# NCI-H929 [16] = assay: Downregulation of cyclin D1 protein expression in human NCI-H929 cells incubated at 0.3 to 3 micromol/L for 48 hrs by Western blot analysis; assay type: functional, cell-based; conditions: dose 0.3-3 µmol/L; procedure, shortened: as §2
# MM1.S [17] = assay: Upregulation of FOXO3 in human MM1.S cells assessed as enhanced nuclear accumulation at 0.5 micromol/L after 24 hrs by immunofluorescence staining; assay type: functional, cell-based; conditions: dose 0.5 µmol/L
# Procedure, shortened: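 MM.1S and H929 cells were treated with or without 0.5 μmol/L TAS-117 for 24 h. Cells were immunostained with anti-FOXO3. Jurkat cells served as positive control and cells without primary antibody as negative control. Read-out was the average fluorescence intensity of the nuclear FOXO3 fraction versus untreated cells.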
# NCI-H929 [18] = assay: Induction of apoptosis in human NCI-H929 cells assessed as late apoptotic cells at 5 micromol/L incubated for 48 hrs by annexin V/PI staining based flow cytometry (reference value: […]%); assay type: functional; conditions: dose 5 µmol/L
# MM1.S [19] = assay: Synergistic activity against human MM.1S cells assessed as combination index […] compound addition at 0.125 uM incubated for 48 hrs by […]; assay type: functional; procedure, shortened: as §1
# NCI-H929 [20] = assay: Induction of apoptosis in human NCI-H929 cells assessed as necrotic cells at 2 micromol/L incubated for 12 hrs by annexin V/PI staining based flow cytometry (reference value: 2.61%); assay type: functional; conditions: dose 2 µmol/L, at 2 µM
# NCI-H929 [21] = assay: Induction of apoptosis in human NCI-H929 cells assessed as viable cells at 5 micromol/L incubated for 48 hrs by annexin V/PI staining based flow cytometry (reference value: 95.6%); assay type: functional; conditions: NCI-H929, 48 h, dose 5 µmol/L, read-out: Activity
# OPM-2 [22] = assay: Synergistic activity against human OPM-2 cells assessed as combination index preincubated in presence of 5 uM GSK126 for 72 hrs followed by compound addition at 5 uM incubated for 48 hrs by MTT assay; assay type: functional
# OPM-2/BTZ [23] = assay: Downregulation of EZH2 mRNA expression in human OPM-2/BTZ cells at 3 micromol/L after 24 hrs by qRT-PCR analysis; assay type: functional, cell-based; conditions: dose 3.0 µmol/L
# NCI-H929 [24] = assay: Induction of apoptosis in human NCI-H929 cells assessed as necrotic cells at 5 micromol/L incubated for 48 hrs by annexin V/PI staining based flow cytometry (reference value: 2.61%); assay type: functional; conditions: dose 5 µmol/L, at 5 µM
# OPM-2 [25] = assay: Synergistic activity against human OPM-2 cells assessed as combination index preincubated in presence of 1.25 uM UNC1999 for 72 hrs followed by compound addition at 5 uM incubated for 48 hrs by MTT assay; assay type: functional
# OPM-2 [26] = assay: Synergistic activity against human OPM-2 cells assessed as combination index preincubated in presence of 5 uM UNC1999 for 72 hrs followed by compound addition at 1.25 uM incubated for 48 hrs by MTT assay; assay type: functional
smiles,measurement,setting,value
C[C@]1(O)C[C@@](N)(c2ccc(-c3nc4n(c3-c3ccccc3)COc3ccncc3-4)cc2)C1 [PIFUSERTIB],CI,OPM-2 [1],3.1
same,CI,MM1.S [2],0.584
same,CI,OPM-2 [3],1.51
same,Activity,MM1.S [4],Active
same,CI,MM1.S [5],0.826
same,Activity,MM1.S [6],Active
same,CI,OPM-2 [7],6.9
same,Activity,MM1.S [8],Active
same,Activity,MM1.S [9],9.49%
same,CI,NCI-H929 [10],1.046
same,Activity,MM1.S [11],Active
same,CI,OPM-2/BTZ [12],1.112
same,Activity,NCI-H929 [13],11.3%
same,Activity,OPM-2/BTZ [14],Active
same,Activity,NCI-H929 [15],Active
same,Activity,NCI-H929 [16],Active
same,Activity,MM1.S [17],Active
same,Activity,NCI-H929 [18],6.81%
same,CI,MM1.S [19],0.751
same,Activity,NCI-H929 [20],0.35%
same,viability at 5 µM,NCI-H929 [21],82.7%
same,CI,OPM-2 [22],5.39
same,Activity,OPM-2/BTZ [23],Active
same,Activity,NCI-H929 [24],0.84%
same,CI,OPM-2 [25],1.743
same,CI,OPM-2 [26],5.25
